# Measurements from ChEMBL document CHEMBL2157917, “Targeting conserved water molecules: design of 4-aryl-5-cyanopyrrolo[2,3-d]pyrimidine Hsp90 inhibitors using fragment-based screening and structure-based optimization” (Bioorg Med Chem, 2012).
# “And” between values parts separate entries of the source, which are not always exact repeats. Equal entries are not always repeated.
# How the values were obtained:
# [1] = biological target: T1, Voltage-gated inwardly rectifying potassium channel KCNH2 (Homo sapiens, UniProt Q12809); test: Displacement of [3H]-dofetilide from human ERG
# T1 sequence (Q12809 whole entry): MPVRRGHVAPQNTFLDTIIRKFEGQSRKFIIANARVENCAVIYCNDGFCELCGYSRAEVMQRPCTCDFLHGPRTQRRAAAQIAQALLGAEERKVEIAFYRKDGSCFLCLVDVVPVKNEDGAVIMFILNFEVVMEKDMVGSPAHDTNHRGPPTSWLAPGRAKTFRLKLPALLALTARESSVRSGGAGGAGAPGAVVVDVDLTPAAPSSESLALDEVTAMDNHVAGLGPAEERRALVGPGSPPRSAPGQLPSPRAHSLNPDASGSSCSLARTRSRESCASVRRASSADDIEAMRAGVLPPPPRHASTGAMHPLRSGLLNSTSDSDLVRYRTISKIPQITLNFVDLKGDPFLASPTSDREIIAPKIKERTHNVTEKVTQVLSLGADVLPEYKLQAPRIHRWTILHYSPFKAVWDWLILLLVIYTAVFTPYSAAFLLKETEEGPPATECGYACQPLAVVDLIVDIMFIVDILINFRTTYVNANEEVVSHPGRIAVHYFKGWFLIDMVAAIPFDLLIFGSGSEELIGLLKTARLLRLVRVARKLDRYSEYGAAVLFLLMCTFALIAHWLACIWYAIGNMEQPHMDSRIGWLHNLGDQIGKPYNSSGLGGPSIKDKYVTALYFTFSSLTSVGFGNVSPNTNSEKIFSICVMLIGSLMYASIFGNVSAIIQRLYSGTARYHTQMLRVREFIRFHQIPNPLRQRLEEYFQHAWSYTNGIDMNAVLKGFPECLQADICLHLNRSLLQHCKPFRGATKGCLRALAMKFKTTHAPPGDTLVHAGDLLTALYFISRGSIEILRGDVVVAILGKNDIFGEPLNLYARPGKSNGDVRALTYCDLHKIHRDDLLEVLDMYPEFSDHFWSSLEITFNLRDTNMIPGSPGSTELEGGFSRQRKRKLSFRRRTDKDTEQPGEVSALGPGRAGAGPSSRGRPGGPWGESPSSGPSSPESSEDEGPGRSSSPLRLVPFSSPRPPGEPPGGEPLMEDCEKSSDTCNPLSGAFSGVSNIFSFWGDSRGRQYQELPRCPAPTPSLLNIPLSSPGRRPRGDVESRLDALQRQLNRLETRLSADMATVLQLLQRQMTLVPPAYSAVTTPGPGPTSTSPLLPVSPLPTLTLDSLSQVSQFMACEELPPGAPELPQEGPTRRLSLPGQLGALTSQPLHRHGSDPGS
# BT-474 = test: Antiproliferative activity against human BT474 cells after 4 days by SRB method; type: functional; details: BT-474, 96 h
# [2] = biological target: Heat shock protein HSP 90-beta (Homo sapiens, UniProt P08238); test: Inhibition of fluorescently labeled VER51001 binding to full length human HSP90beta after 30 mins by fluorescence polarization assay
# Chain of Heat shock protein HSP 90-beta (P08238 whole entry): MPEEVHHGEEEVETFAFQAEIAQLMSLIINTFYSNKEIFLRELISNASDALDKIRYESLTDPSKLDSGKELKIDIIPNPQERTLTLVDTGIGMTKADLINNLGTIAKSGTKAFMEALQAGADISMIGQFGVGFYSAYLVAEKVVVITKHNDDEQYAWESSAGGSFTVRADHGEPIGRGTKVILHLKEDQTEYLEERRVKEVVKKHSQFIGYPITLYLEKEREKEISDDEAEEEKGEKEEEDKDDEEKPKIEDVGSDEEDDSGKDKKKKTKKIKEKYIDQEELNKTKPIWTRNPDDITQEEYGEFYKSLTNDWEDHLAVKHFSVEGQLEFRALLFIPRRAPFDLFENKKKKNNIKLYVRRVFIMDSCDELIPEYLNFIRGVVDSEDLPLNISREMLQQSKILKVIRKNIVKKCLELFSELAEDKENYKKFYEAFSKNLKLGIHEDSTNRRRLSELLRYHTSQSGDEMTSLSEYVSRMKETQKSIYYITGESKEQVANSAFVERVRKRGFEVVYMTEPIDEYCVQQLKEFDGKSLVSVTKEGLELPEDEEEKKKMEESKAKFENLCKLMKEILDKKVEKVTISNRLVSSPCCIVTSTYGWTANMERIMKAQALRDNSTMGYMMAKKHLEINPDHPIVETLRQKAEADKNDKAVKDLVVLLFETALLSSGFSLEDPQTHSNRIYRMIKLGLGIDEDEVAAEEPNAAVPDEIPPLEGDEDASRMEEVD
# [3] = biological target: T1, Voltage-gated inwardly rectifying potassium channel KCNH2; test: Inhibition of human ERG expressed in HEK293 cells by voltage-clamp method; type: cell-based
# [4] = Binding affinity to hexa His-tagged HSP90 (9-236 aminoacids) by SPR assay
# Procedure, shortened: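 NTA chip charged with 0.5 mM Ni2+, then 100 nM His-tagged HSP90 captured to about 1500 RU. Running buffer 10 mM HEPES pH 7.4, 150 mM NaCl, EDTA, 0.05% Tween-20, 1% DMSO. Surface was reloaded for each concentration. Double-referenced sensorgrams were fitted globally to a single-step kinetic model.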
# [5] = Binding affinity to HSP90 after 30 mins by ITC assay
# Procedure, shortened: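 Isothermal titration calorimetry at 25 °C with stirring at 1000 rpm. Ligands came from a 20 mM DMSO stock and were run in dialysis buffer with 1% DMSO. Ligand 10 µM in the cell, protein 100–200 µM in the syringe, 8–16 injections at 300 s spacing. One-site fit.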
# MDA-MB-468 = test: Antiproliferative activity against human MDA-MB-468 cells after 4 days by SRB method; type: functional; details: MDA-MB-468, 96 h
# HCT-116 = test: Antiproliferative activity against human HCT116 cells after 4 days by SRB method; type: functional; details: HCT-116, 96 h
# UGT [6] = test: Intrinsic clearance in human liver microsomes assessed as UGT-mediated glucuronidation after 30 mins by LC-MS/MS analysis; type: ADME, Microsome; details: read-out: CLH
# [7] = Ratio of drug level in kidney to plasma of Balb-C mouse at 5 mg/kg, po; type: ADME, organism-based; parameters: dose 5 mg/kg, route oral
# [8] = Cmax in Balb-C mouse kidney at 5 mg/kg, po; type: ADME, organism-based; parameters: dose 5 mg/kg, route oral
# [9] = Cmax in Balb-C mouse plasma at 5 mg/kg, po; type: ADME, organism-based; parameters: dose 5 mg/kg, route oral
# [10] = Tmax in Balb-C mouse plasma at 5 mg/kg, po; type: ADME, organism-based; parameters: dose 5 mg/kg, route oral
# [11] = AUC (0 to 2 hrs ) in Balb-C mouse plasma at 5 mg/kg, po; type: ADME, organism-based; parameters: time < 2 hr, dose 5 mg/kg, route oral
# [12] = AUC (0 to 2 hrs ) in Balb-C mouse kidney at 5 mg/kg, po; type: ADME, organism-based; parameters: time < 2 hr, dose 5 mg/kg, route oral
# [13] = Tmax in Balb-C mouse kidney at 5 mg/kg, po; type: ADME, organism-based; parameters: dose 5 mg/kg, route oral
# UGT [14] = test: Intrinsic clearance in human liver microsomes assessed as UGT-mediated glucuronidation extraction ratio after 30 mins by LC-MS/MS analysis; type: ADME, Microsome; details: read-out: ERH
# [15] = Half life in Balb-C mouse muscle at 5 mg/kg, po; type: ADME, organism-based, Muscle tissue; parameters: dose 5 mg/kg, route oral
# [16] = Half life in Balb-C mouse kidney at 5 mg/kg, po; type: ADME, organism-based; parameters: dose 5 mg/kg, route oral
# [17] = AUC (0 to infinity) in Balb-C mouse kidney at 5 mg/kg, po; type: ADME, organism-based; parameters: time infinity, dose 5 mg/kg, route oral
# [18] = Tmax in Balb-C mouse muscle at 5 mg/kg, po; type: ADME, organism-based, Muscle tissue; parameters: dose 5 mg/kg, route oral
# [19] = Half life in Balb-C mouse plasma at 5 mg/kg, po; type: ADME, organism-based; parameters: dose 5 mg/kg, route oral
# [20] = Ratio of drug level in muscle to plasma of Balb-C mouse at 5 mg/kg, po; type: ADME, organism-based; parameters: dose 5 mg/kg, route oral
# [21] = Cmax in Balb-C mouse muscle at 5 mg/kg, po; type: ADME, organism-based, Muscle tissue; parameters: dose 5 mg/kg, route oral
# [22] = AUC (0 to infinity) in Balb-C mouse plasma at 5 mg/kg, po; type: ADME, organism-based; parameters: time infinity, dose 5 mg/kg, route oral
# [23] = AUC (0 to infinity) in Balb-C mouse muscle at 5 mg/kg, po; type: ADME, organism-based, Muscle tissue; parameters: time infinity, dose 5 mg/kg, route oral
Structure (SMILES),GI50 (BT-474) [nM],Ki [2] [nM],Kd [4] [nM],GI50 (MDA-MB-468) [nM],GI50 (HCT-116) [nM],further results
CCN(CC)CCOc1cc(-c2nc(SCC(=O)NC)nc3[nH]cc(C#N)c23)c(Cl)cc1Cl,78,8,–,–,–,IC50 [1]: 3140 nM; IC50 [3]: 17800 nM
CCN(CC)CCSc1nc(-c2cc(OC)c(C#N)cc2Cl)c2c(C#N)c[nH]c2n1,80,< 1,–,–,–,–
CCN(CC)CCSc1nc(-c2cc(OC)c(Cl)cc2Cl)c2c(C#N)c[nH]c2n1,72,< 1,–,–,–,–
CCN(CC)CCOc1cc(-c2nc(SC)nc3[nH]cc(C#N)c23)c(Cl)cc1Cl,31,2,–,–,–,–
COc1cc(Cl)c(-c2nc(SCC(=O)N3CCC3)nc3[nH]cc(C#N)c23)cc1O,21,< 1,–,28,172,–
CSc1nc(-c2ccc(C#N)cc2)c2nc[nH]c2n1,–,24500,> 20000,–,–,–
CCc1nc(-c2ccc(F)cc2C)c2c(C#N)c[nH]c2n1,–,1720,2220,–,–,Kd [5]: 1830 nM
CCNC(=O)CSc1nc(-c2cc(OC)c(OC)cc2Cl)c2c(C#N)c[nH]c2n1,141,2,–,59,42,–
COc1cc(Cl)c(-c2nc(SCC(=O)NCCF)nc3[nH]cc(C#N)c23)cc1O,85,2,–,183,728,–
CSc1nc(-c2ccc(C)cc2C)c2c(C#N)n[nH]c2n1,–,5230,38000,–,–,–
COc1cc(Cl)c(-c2nc(SCC(=O)NCCF)nc3[nH]cc(C#N)c23)cc1OC,136,5,–,178,98,–
CSc1nc(-c2ccc(F)cc2C)c2cc[nH]c2n1,–,> 200000,> 100000,–,–,–
CSc1nc(-c2ccc(C)cc2C)c2c(C(F)(F)F)c[nH]c2n1,–,2640,55000,–,–,–
COc1cc(Cl)c(-c2nc(SCC(=O)NC3CC3)nc3[nH]cc(C#N)c23)cc1OC,69,< 1,–,62,60,–
CSc1nc(-c2ccc(C)cc2C)c2cc[nH]c2n1,–,> 200000,> 100000,–,–,–
CSc1nc(-c2ccc(C#N)cc2)c2c(C#N)c[nH]c2n1,–,204,1220,–,–,–
CCOc1cc(-c2nc(SCC(=O)NC3CC3)nc3[nH]cc(C#N)c23)c(Cl)cc1OC,25,< 1,–,23,20,–
COc1cc(Cl)c(-c2nc(SCC(=O)NC3CC3)nc3[nH]cc(C#N)c23)cc1O,102,< 1,–,236,1160,–
CNC(=O)CSc1nc(-c2cc(OC)c(OC)cc2Cl)c2c(C#N)c[nH]c2n1,56,< 1,–,33,42,–
COc1cc(Cl)c(-c2nc(SCC(=O)NC(C)C)nc3[nH]cc(C#N)c23)cc1OC,81,< 1,–,102,81,–
CSc1nc(-c2ccc(F)cc2C)c2c(C#N)c[nH]c2n1,–,358,430,–,–,Kd [5]: 251 nM
COc1cc(Cl)c(-c2nc(SCC(=O)N(C)C)nc3[nH]cc(C#N)c23)cc1O,20,< 1,–,23,131,IC50 [1]: > 30000 nM; microsomal CLint (UGT [6]): 73 µL/min/mg; Kp [7]: 2.6; Cmax [8]: 31 ng/mL and 72 nM; IC50 [3]: > 30000 nM; Cmax [9]: 25 nM and 11 ng/mL; Tmax [10]: 15 min; AUC(0-t) at 2 h [11]: 16 ng·h/mL; AUC(0-t) at 2 h [12]: 41 ng·h/mL; Tmax [13]: 30 min; hepatic extraction ratio at 0.5 h (UGT [14]): 0.8
CSc1nc(-c2ccc(F)cc2C)c2nc[nH]c2n1,–,12800,2300,–,–,Kd [5]: 2730 nM
COc1cc(Cl)c(-c2nc(SCC(=O)NC(C)(C)C)nc3[nH]cc(C#N)c23)cc1OC,121,< 1,–,84,50,–
COc1cc(Cl)c(-c2nc(SCC(=O)N3CCC3)nc3[nH]cc(C#N)c23)cc1OC,31,< 1,–,35,28,–
COc1cc(Cl)c(-c2nc(SCC(=O)N(C)C)nc3[nH]cc(C#N)c23)cc1OC,34,< 1,–,30,32,IC50 [1]: > 30000 nM; half-life [15]: 144 min; half-life [16]: 72 min; microsomal CLint (UGT [6]): 4 µL/min/mg; AUC(0-inf) [17]: 6920 ng·h/mL; Kp [7]: 23.3; Tmax [18]: 15 min; Cmax [8]: 12.5 µM and 5390 ng/mL; half-life [19]: 84 min; IC50 [3]: > 30000 nM; Cmax [9]: 553 nM and 239 ng/mL; Kp [20]: 0.8; Kd [5]: < 3 nM; Tmax [10]: 15 min; Cmax [21]: 158 nM and 68 ng/mL; AUC(0-inf) [22]: 297 ng·h/mL; Tmax [13]: 15 min; AUC(0-inf) [23]: 231 ng·h/mL
CCN(CC)CCSc1nc(-c2cc(OC)c(OC)cc2Cl)c2c(C#N)c[nH]c2n1,26,7,–,–,–,–
CSc1nc(-c2ccc(F)cc2C)c2c(C(N)=O)c[nH]c2n1,–,> 200000,> 100000,–,–,–
COc1cc(Cl)c(-c2nc(SC)nc3[nH]cc(C#N)c23)cc1OCCN1CCC(F)(F)C1,47,12,–,–,–,–

# Further lines, with some results ahead:
GI50 (BT-474) [nM],Ki [2] [nM],Kd [4] [nM],GI50 (MDA-MB-468) [nM],GI50 (HCT-116) [nM],Structure (SMILES),further results
–,> 200000,> 20000,–,–,CSc1nc(-c2ccc(C)cc2C)c2c(Br)c[nH]c2n1,–
–,628,2810,–,–,COc1nc(-c2ccc(F)cc2C)c2c(C#N)c[nH]c2n1,Kd [5]: 725 nM
–,195,–,–,–,CSc1nc(-c2ccc(C)cc2C)c2c(C#N)c[nH]c2n1,Kd [5]: 156 nM
–,> 200000,19300,–,–,CSc1nc(-c2ccc(C)cc2C)c2c(C)c[nH]c2n1,–
48,4,–,–,–,CSc1nc(-c2cc(OCCN3CCCC3)c(Cl)cc2Cl)c2c(C#N)c[nH]c2n1,–
–,661,> 20000,–,–,CSc1nc(-c2ccc(Cl)cc2C)c2nc[nH]c2n1,–
161,3,–,178,238,COc1cc(Cl)c(-c2nc(SCC(=O)NC(C)C)nc3[nH]cc(C#N)c23)cc1O,–
45,< 1,–,124,153,COc1cc(Cl)c(-c2nc(SCC(=O)NCC(F)(F)F)nc3[nH]cc(C#N)c23)cc1OC,–
84,< 1,–,77,65,CCOc1cc(-c2nc(SCC(=O)NC(C)C)nc3[nH]cc(C#N)c23)c(Cl)cc1OC,–
31,3,–,–,–,COc1cc(Cl)c(-c2nc(SC)nc3[nH]cc(C#N)c23)cc1OCCN1CC[C@H](F)C1,–
–,2830,1880,–,–,Cc1ccc(-c2ncnc3[nH]cc(C#N)c23)c(C)c1,Kd [5]: 1620 nM
388,172,–,–,–,COc1cc(Cl)c(-c2nc(SC(C)C)nc3[nH]cc(C#N)c23)cc1OCCN1CCC(F)(F)C1,–
2010,62,–,–,–,CCN(CC)CCOc1nc(-c2cc(OC)c(Cl)cc2Cl)c2c(C#N)c[nH]c2n1,–
–,4070,4260,–,–,CNc1nc(-c2ccc(F)cc2C)c2c(C#N)c[nH]c2n1,Kd [5]: 3690 nM
–,> 50000,> 100000,–,–,CSc1nc(-c2ccc(C)cc2C)c2c(C3CC3)c[nH]c2n1,–
–,> 200000,> 100000,–,–,CSc1nc(-c2ccc(C#N)cc2)c2cc[nH]c2n1,–
44,< 1,–,64,40,CCNC(=O)CSc1nc(-c2cc(OCC)c(OC)cc2Cl)c2c(C#N)c[nH]c2n1,–
128,< 1,–,152,117,COc1cc(Cl)c(-c2nc(SCC(=O)NC(C)(C)C)nc3[nH]cc(C#N)c23)cc1O,–
